The species named for experiment [1] is Mus musculus. Description: Average survival days at the dose 40 mg/ kg in mice bearing the L1210 Leukemia. Format: functional.
For experiment [2], the species on record is Mus musculus. Description: Average change in body weight from onset to termination of therapy in mice bearing the L1210 Leukemia(dose 40 mg/ kg ). Format: functional. The conditions noted are these: at 40 mg/kg. Summed up: (§1)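 L1210 leukemia in CD2F1 mice. Drug was given ip as a suspension once daily for 6 consecutive days, starting 24 h after tumor implantation, with 5–10 mice per group. The value is the average body-weight change from onset to termination of therapy, in percent.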

The subject of experiment [3] is Mus musculus. Description: Effect of compound on mice bearing the L1210 Leukemia expressed as T/C percent treated/control)-dose 10 mg/kg. Format: functional.
The species entered for experiment [4] is Mus musculus. Description: Average change in body weight from onset to termination of therapy in mice bearing the L1210 Leukemia(dose 10x2 mg/ kg ). Format: functional. Summed up: (§2)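 Female CD2F1 mice carried implanted L1210 leukemia. Drug was given ip in suspension twice daily for 6 consecutive days, beginning 24 h after implantation, with 5–10 mice per group. The value is the average percent body-weight change from onset to termination of therapy.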

Experiment [5] is filed under the species Mus musculus. Briefly: Average change in body weight from onset to termination of therapy in mice bearing the L1210 Leukemia(dose 15x2 mg/ kg ). It is filed as functional. Summed up: as §2
The species entered for experiment [6] is Mus musculus. Briefly: Average survival days at the dose 10x2 mg/ kg in mice bearing the L1210 Leukemia. Format: functional. The essentials:
(§3)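 CD2F1 female mice with implanted L1210 leukemia; each compound given ip as a suspension, twice daily for 6 consecutive days, starting 24 h after tumor implantation; 5-10 mice per group. Read-out is mean survival time, counting only mice dying before day 60. Body weight change is recorded from onset to end of therapy.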

Experiment [7] is filed under the species Mus musculus. Briefly: Average survival days at the dose 15x2 mg/ kg in mice bearing the L1210 Leukemia. Format: functional. The essentials:
as §3

For experiment [8], the species on record is Mus musculus. Briefly: Average survival days at the dose 20x2 mg/ kg in mice bearing the L1210 Leukemia. It is filed as functional. Summed up: as §3
The species entered for experiment [9] is Mus musculus. Description: Average survival days at the dose 30x2 mg/ kg in mice bearing the L1210 Leukemia. It is filed as functional. Summed up:
as §3

The species entered for experiment [10] is Mus musculus. Briefly: Average change in body weight from onset to termination of therapy in mice bearing the L1210 Leukemia(dose 20x2 mg/ kg ). Format: functional. Summed up: as §2
The species named for experiment [11] is Mus musculus. Description: Average change in body weight from onset to termination of therapy in mice bearing the L1210 Leukemia(dose 30x2 mg/ kg ). It is filed as functional. The essentials: as §2
Experiment [12] is filed under the species Mus musculus. Description: Effect of compound on mice bearing the L1210 Leukemia expressed as T/C percent treated/control)-dose 20x2 mg/ kg. It is filed as functional.
The species named for experiment [13] is Mus musculus. Briefly: Effect of compound on mice bearing the L1210 Leukemia expressed as T/C percent treated/control)-dose 30x2 mg/ kg. It is filed as functional.
The species entered for experiment [14] is Mus musculus. Briefly: Effect of compound on mice bearing the L1210 Leukemia expressed as T/C percent treated/control)-dose 40 mg/ kg. Format: functional. To be noted: at 40 mg/kg.
The species entered for experiment [15] is Mus musculus. Briefly: Effect of compound on mice bearing the L1210 Leukemia expressed as T/C percent treated/control)-dose 10x2 mg/ kg. It is filed as functional.
For experiment [16], the species on record is Mus musculus. Description: Effect of compound on mice bearing the L1210 Leukemia expressed as T/C percent treated/control)-dose 15x2 mg/ kg. It is filed as functional.
Experiment [17] is filed under the species Mus musculus. Briefly: Average survival days at the dose 40x2 mg/ kg in mice bearing the L1210 Leukemia. Format: functional. Summed up: as §3
The species named for experiment [18] is Mus musculus. Briefly: Average change in body weight from onset to termination of therapy in mice bearing the L1210 Leukemia(dose 40x2 mg/ kg ). Format: functional. Summed up: as §2
The species named for experiment [19] is Mus musculus. Description: Average change in body weight from onset to termination of therapy in mice bearing the L1210 Leukemia(dose 60 mg/ kg ). Format: functional. The conditions noted are these: at 60 mg/kg. The essentials: as §1
The species entered for experiment [20] is Mus musculus. Briefly: Effect of compound on mice bearing the L1210 Leukemia expressed as T/C percent treated/control)-dose 40x2 mg/ kg. It is filed as functional.
Experiment [21] is filed under the species Mus musculus. Description: Effect of compound on mice bearing the L1210 Leukemia expressed as T/C percent treated/control)-dose 60 mg/ kg. To be noted: at 60 mg/kg. Format: functional.
For experiment [22], the species on record is Mus musculus. Briefly: Average survival days at the dose 60 mg/ kg in mice bearing the L1210 Leukemia.
The species named for experiment [23] is Mus musculus. Description: Average change in body weight from onset to termination of therapy in mice bearing the L1210 Leukemia(dose 20 mg/ kg ). The conditions noted are these: at 20 mg/kg. It is filed as functional. The essentials: as §1
For experiment [24], the species on record is Mus musculus. Briefly: Effect of compound on mice bearing the L1210 Leukemia expressed as T/C percent treated/control)-dose 20 mg/ kg. It is filed as functional. To be noted: at 20 mg/kg.
The species named for experiment [25] is Mus musculus. Description: Average change in body weight from onset to termination of therapy in mice bearing the L1210 Leukemia(dose 10 mg/ kg ). It is filed as functional. To be noted: at 10 mg/kg. Summed up:
as §1

For experiment [26], the species on record is Mus musculus. Briefly: Average survival days at the dose 20 mg/ kg in mice bearing the L1210 Leukemia.

Experimental findings from ChEMBL document CHEMBL1125305, “Synthesis and antitumor activity of amino derivatives of pyridine-2-carboxaldehyde thiosemicarbazone” (1992) are described below.

In turn, `N/C(S)=N/N=C/c1ccc(O)cn1` had an Average survival in experiment [1] of 10.4 days. Moreover, the “Average change in body weight” value in experiment [2] is 2%. Moreover, in experiment [3], the T/C is given as 133%.
`NC(=S)N/N=C/c1ncccc1N` [TRIAPINE]: the “Average change in body weight” value in [4] was -6.4%; in [5], -3.3%; in [10], -12.4%; in experiment [11], -12.8%; in experiment [2], -5.9%. Moreover, the Average survival in experiment [6] was determined as 18.7 days; in experiment [7], 19.8 days; in experiment [8] it was 14.6 days; in [9], 7.3 days; in [1], 14.6 days. Further, the T/C is given as 192% in experiment [12]; 96% in experiment [13]; 187% in experiment [14]; 246% in experiment [15]; 262% in experiment [16].
In the case of `Cc1ccnc(/C=N/N=C(/N)S)c1N`, the “Average change in body weight” value in [4] is recorded as 1.4%; in experiment [10], -3.8%; in experiment [11] it was -2.4%; in [18] it was -8.1%; in [19] it was 2%. For the same compound, the Average survival was determined as 14.8 days in experiment [6]; 16.9 days in [8]; 17.6 days in [9]; 19.4 days in experiment [17]; 14.9 days in [22]. Moreover, the T/C in experiment [12] is listed as 222%; in experiment [13] it was 232%; in experiment [20] it was 255%; in experiment [21] it was 190%; in experiment [15] it was 195%.
`Cc1cc(/C=N/N=C(/N)S)ncc1N`: the “Average change in body weight” value in experiment [4] is 1.4%; in experiment [5], -7.1%; in experiment [23] it was -7%; in experiment [10], -12.1%; in [11] it was -12.4%. Besides, the Average survival in experiment [6] was 18.6 days; in experiment [7], 21 days; in experiment [8], 17.9 days; in experiment [9], 14.4 days; in [1], 10.8 days. For the same compound, the T/C in experiment [12] is on record as 236%; in experiment [13] it was 190%; in experiment [15] it was 245%; in experiment [16], 276%; in experiment [24], 138%.
On to `Cc1cc(/C=N/N=C(/N)S)ncc1NO`, for which the “Average change in body weight” value in experiment [25] was -2.7%. In experiment [1], this compound came in with an Average survival of 10.6 days. The T/C in experiment [3] is recorded as 136%.
`N/C(S)=N/N=C/c1ccc(N)cn1`: the “Average change in body weight” value in experiment [4] is reported as -3.8%; in experiment [5], -7.7%; in experiment [23] it was -2.8%; in experiment [10] it was -12.3%; in experiment [11], -16%. In addition, the Average survival in experiment [6] came out at 17.6 days; in [7], 16.8 days; in experiment [8], 14 days; in [9] it was 6.9 days; in [26] it was 11 days. Also, the T/C in experiment [12] worked out at 185%; in [13], 91%; in [15], 232%; in [16], 221%; in experiment [24] it was 140%.
